Sampled rows, rich in hits. Any-hit rate of the full collection: about 4.3%.
FLuc act counter = firefly luciferase counter-screen for stimulation assays; P08659; ATPlite luciferase biochemical, luminescence, 10 min; 0 = ATP-free wells, 1 = DMSO control; activation factor at 10 µM; 200,000 tested, under 10 active; AID 1027;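 active = luciferase activation factor, scaled between plate controls, of at least 2 with compound at 10 µM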
Target sequence (P08659 whole entry, looked up): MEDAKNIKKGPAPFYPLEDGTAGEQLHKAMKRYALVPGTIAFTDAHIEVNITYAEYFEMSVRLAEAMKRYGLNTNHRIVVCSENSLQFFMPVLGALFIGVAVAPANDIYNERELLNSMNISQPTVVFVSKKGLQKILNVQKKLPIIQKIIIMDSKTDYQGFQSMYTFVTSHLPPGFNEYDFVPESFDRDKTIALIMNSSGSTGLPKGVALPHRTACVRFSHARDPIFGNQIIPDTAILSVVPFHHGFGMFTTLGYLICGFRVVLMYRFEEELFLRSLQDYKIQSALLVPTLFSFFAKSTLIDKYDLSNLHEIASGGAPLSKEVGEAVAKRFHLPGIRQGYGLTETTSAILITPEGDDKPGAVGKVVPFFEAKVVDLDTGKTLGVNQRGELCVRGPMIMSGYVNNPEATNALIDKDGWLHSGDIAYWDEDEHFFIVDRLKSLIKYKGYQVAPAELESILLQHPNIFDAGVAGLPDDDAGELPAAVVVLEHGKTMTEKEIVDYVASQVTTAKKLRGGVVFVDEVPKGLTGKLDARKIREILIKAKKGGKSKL
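Material: Luciferase/luciferin reagent mix; Doses: test compounds dosed from 2 mM stocks in 100% DMSO; Schedule: 10 min incubation after luciferase reagent addition, room temperature; Measured by: luminescence from luciferase reaction; Read-out: luminescence gain marking luciferase activators.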
FLuc inh counter = inhibits firefly luciferase, flagging false hits in luciferase inhibition screens | 1.5% of 200,000 active | P08659 | ATPLite firefly luciferase biochemical luminescence, 10 min | inhibition, % at 10 µM;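 active = inhibition above about 50% when tested at 10 µM, limit read from the data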
STAT1 act = increases IFN-gamma driven STAT1 reporter signal | activation (% of control), % at 5.5 µM | NIH 3T3 STAT1-luciferase reporter, luminescence; 100% = IFN-gamma alone, no compound | 2.6% of 200,000 active;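 active = activation above the screen-wide mean activation plus 3 SD, cut at about 130% in these data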;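 also: raw ratio to IFN-gamma control signal so 100% means no change and 0% no light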
APP 5'UTR act = activates APP 5'UTR luciferase reporter | SH-SY5Y APP 5'UTR luciferase reporter, luminescence; zero percent = DMSO vehicle wells | activation, % at 2 µM | 1% of 190,000 active | AID 1276;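 active = activation above a set limit, based on mean plus 3 SD of controls, cut at about 140% in these data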
NF-kB neuron act = raises NF-kB expression in human neuronal cells. 1.6% of 190,000 active. NF-kB reporter expression; stronger effect = higher value. AID 1239. fold change at 12.5 µM; in the data active = fold change above about 3.3
* = called active by the depositor; . = not tested or not shown.

SMILES	FLuc act counter	FLuc inh counter	STAT1 act	APP 5'UTR act	NF-kB neuron act
Nc1c(C(=O)Nc2ccccc2F)sc2nc(-c3ccco3)ccc12	1	4.0	121.0	140.5*	0.56
O=C(CSc1ccccn1)Nc1ccc2ccccc2c1	0.8	16.7	132.1*	137.1*	3
COC(=O)CCc1nc2cc(Cl)ccc2n(Cc2ccccc2)c1=O	1.1	-6.6	94.1	4.7	1
O=C(N/N=C/c1cn(-c2ccccc2)nc1-c1cc2ccccc2o1)c1cccnc1	0.8	19.4	123.0	147.8*	1.28
N#Cc1c(NC(=O)C2CC(Cl)=CCC2C(=O)O)sc2c1CCCC2 (stereo not drawn)	1	-1.0	102.4	10.5	1.39
O=C(COC(=O)c1cccs1)c1ccc2c(c1)OCCO2	0	95.4*	95.6	134.1	3.09
COc1ccc(C2CC(c3cccs3)=NN2C(=O)COC(=O)c2cncc(Br)c2)cc1OC (stereo not drawn)	1	-2.3	91.3	11.5	1.01
COc1ccc(C(NC(=O)C(C)C)c2c(O)ccc3ccccc23)cc1OC (stereo not drawn)	1.1	-5.3	98.8	.	1.11
CCCCc1ccc(NC(=O)C2CCCO2)cc1 (stereo not drawn)	0.8	18.6	130.4*	88.7	2.59
CN(C)c1oc(-c2ccc(Cl)cc2)nc1S(=O)(=O)c1ccccc1	1	-4.9	130.8*	-13.2	0.97
O=C(CSC(=S)N1CCSCC1)c1ccccc1	0.3	67.9*	137.3*	112.9	6.17*
Cc1ccc(O)c(C2=NOC(O)(C(F)(F)F)C2)c1 (stereo not drawn)	1	1.2	103.5	15.2	1.07
CC(C)c1onc(C(=O)Nc2cccc(O)c2)c1[N+](=O)[O-]	0.9	9.8	102.1	21.4	1.72
O=C(CSc1ncnc2sc(-c3ccccc3)cc12)NC1CCS(=O)(=O)C1 (stereo not drawn)	0.9	12.5	91.7	0.0	1.06
c1ccc2oc(SCc3cn4ccccc4n3)nc2c1	0.8	16.4	130.8*	124.6	3.42*
CN(Cc1ccccc1)S(=O)(=O)c1ccc(Cl)c(C(=O)NCCc2ccccn2)c1	1	3.1	95.5	20.1	0.82
Cc1cc(Cl)ccc1OCC(=O)NC1CCCC1	1	0.0	106.2	17.0	1.63
CN1CCN(c2ccc(NC(=O)c3ccccc3Br)cc2)CC1	0.9	5.0	119.9	58.0	1.85
Clc1ccc(OCCSc2ncccn2)c(Br)c1	0.5	54.2*	143.5*	174.2*	0.99
COc1ccc(OC)c(C(=O)COC(=O)c2cccnc2Cl)c1	1	2.3	82.6	8.1	1.43
COC(=O)c1ccc2nc(Nc3nc4ccc(F)cc4s3)sc2c1	0.9	11.8	42.9	-42.5	2.02
O=C(O)c1ccc(N=NN2CCCCC2)cc1	1	3.5	134.6*	56.8	1.89
CN1CCN(C(=O)NCC23CC4CC(CC(C4)C2)C3)CC1	1	-4.7	101.4	-9.3	1.1
CN(C)c1ccc(N2CN=C3SCC(=O)N3C2)cc1	1	-1.4	160.1*	135.6*	0.58
Nc1[nH]c(N=NC(=O)c2ccccc2)c2ccccc12	0.4	60.8*	142.2*	131.9	3.37*
SMILES	FLuc act counter	FLuc inh counter	STAT1 act	APP 5'UTR act	NF-kB neuron act
O=C(Oc1oc(-c2ccco2)nc1C=Nc1ccccc1)c1ccoc1	1	-2.4	104.5	-16.4	2.26
Cc1cc(C(=O)OCC(=O)Nc2ccccc2[N+](=O)[O-])c2ccccc2n1	1	-1.8	88.5	-6.1	1
COc1ccccc1Oc1ccc(N/C=C/C(=O)c2ccc(C)o2)cc1	0.8	16.0	132.1*	92.9	1.7
COc1ccc(NC(=O)/C=C/c2cccc(F)c2)cn1	0.7	33.2	147.3*	135.3*	3.79*
COc1cc(OC)cc(C(=O)Nc2nnc(NC(=S)Nc3ccccc3)s2)c1	1.1	-7.0	93.7	15.1	1.16
Cc1ccc(OCC(=O)Nc2cccc(-c3nnc(-c4ccccc4)o3)c2)c(C)c1	0.8	16.7	132.4*	-5.2	0.95
Cc1ccc(C)c2nc3sc(C(=O)N4CCOCC4)c(N)c3cc12	1	0.7	143.5*	64.0	1.87
Cn1nnc2cc(C(=O)Nc3ccccc3)ccc21	0.9	13.1	129.6*	27.9	1.75
Cc1cccc(Nc2nnc(SCC(=O)Nc3ccccc3[N+](=O)[O-])s2)c1	0.8	20.0	94.2	29.3	1.1
Cc1nc2ccc(NC(=O)c3ccc(Cl)s3)cc2s1	1	0.0	145.9*	111.2	2.23
O=c1c2ccccc2nnn1COc1cccc(Cl)c1	1	0.0	130.6*	18.5	1.38
Cc1cc(Cl)n2c(nc3cc(F)c(F)cc32)c1C#N	1	-3.5	131.4*	-87.6	0.11
CCN1C(=O)/C(=C\C=C2/C=CC=CN2CC)SC1=S	0.8	24.9	133.6*	47.6	2.22
COc1ccc(NC(=O)c2cccc(F)c2)cc1Cl	0.9	14.8	129.5*	29.7	2.4
Clc1ccc(/C(Cc2nc3ccccc3[nH]2)=N\Nc2ccccc2)cc1	0.9	9.6	136.0*	77.9	2.64
CC(C)c1ccc(OCC(=O)NCCO)cc1	0.9	12.9	104.6	15.3	1.12
Cc1ccc(/C=C/C(=O)c2c(C)nc3ccccn23)cc1	0.5	54.0*	146.9*	195.6*	3.59*
CCOc1ccc(OCc2ccc(C(=O)O)o2)cc1	0.9	8.8	93.4	81.6	3.18
CC(C)(C)c1nnc(NC(=S)Nc2ccccc2)s1	0.8	24.5	139.6*	92.3	3.58*
CCOC(=O)c1sc(=NC(=O)c2ccco2)n(C)c1C	0.5	46.1	129.1*	31.4	2.08
O=C(Nc1nc2ccccc2[nH]1)c1ccc(F)cc1	0.1	91.3*	102.8	107.0	2.69
COc1ccc(CCNC(=O)CCCN2C(=O)c3ccccc3C2=O)cc1	1	0.2	104.6	-8.3	1.05
c1ccc(OCc2nc3ccccc3s2)cc1	0.6	41.9	141.2*	126.4	4.26*
COc1ccc(NC(=O)N2CCCc3ccccc32)cc1	0.9	5.5	87.5	7.2	1.43
Cc1cccc(C)c1NC(=S)N(CCCN1CCCCC1)Cc1ccco1	1	-2.7	103.9	19.4	1.54
SMILES	FLuc act counter	FLuc inh counter	STAT1 act	APP 5'UTR act	NF-kB neuron act
O=C(N/N=C\C=C\c1ccco1)c1cc(-c2ccc3ccccc3c2)n[nH]1	0.8	16.1	132.8*	30.0	1.97
Cc1cccn2cc(COc3cccc([N+](=O)[O-])c3)nc12	1	-0.7	106.3	21.8	1.39
CC(=O)c1ccc(NC(=S)N(C)C2CCN(C)CC2)cc1	1.1	-7.8	100.0	-0.9	1.03
Cc1nc(-c2ccc(NC(=O)c3ccccc3)cc2)cs1	0.1	87.7*	71.5	184.3*	7.52*
Cc1ccc2[nH]c(SCC(=O)N3CCOCC3)nc2c1C	1	-3.5	122.2	23.2	2.26
O=C1CSc2ccc(C(=O)Nc3cccc(S(=O)(=O)Nc4ccc(Br)cc4)c3)cc2N1	1	-3.0	77.1	-6.6	0.85
Cc1nn(Cc2ccc(Cl)cc2)c(C)c1NC(=O)C1CC=CCC1C(=O)O (stereo not drawn)	1	-3.1	99.6	-9.1	1.14

Compound activity from PubChem.
